High-throughput results (PubChem BioAssay)
Only some compounds are listed: those with a hit (about 1.6% of all), similar ones and a draw of the others.
PKA-R1A act = activates the PKA-R1A holoenzyme complex; 0.083% of 340,000 active; AID 504707; PKA-R1A dissociation, Cy5-IP20 fluorescence polarization; scaled: DMSO 0%, 113 µM cGMP 100%; P00514+P68181; activation, % at 11.4 µM;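 active = percent activation above the mean of all tested compounds plus 3 SD, cut at about 19% in these data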;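 note: higher means more PKAc released from R1A so a rise in polarization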
Rpn11 inh = blocks the human proteasome subunit Rpn11. O00487. human 26S proteasome, Ub4-pepOG fluorescence polarization; 20S core pre-blocked with epoxomicin. calls only at 20 µM. 0.59% of 360,000 active;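 active = inhibition at 20 µM, scaled to each plate's controls, above about 33%, limit read from the data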
PKA-R2B activ = PKA-R2B complex activation; P22694+P31323; PKA-R2B holoenzyme dissociation, Cy5-IP20 fluorescence polarization; R2B truncated from residue 108, S112A mutant; 0% DMSO only, 100% 113 µM cGMP; activation, % at 11.4 µM; 0.079% of 340,000 active; AID 504700;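 active = activation above a cutoff set at the mean over all compounds plus 3 SD, cut at about 18% in these data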;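 note: higher means more holoenzyme dissociation and a rise in polarization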
TPT1 inhibitor = C. albicans TPT1 enzyme inhibition. AID 1962. recombinant caTPT1, FP RNA substrate dephosphorylation. 0.81% of 300,000 active. inhibition, % at 5 µM;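 active = inhibition above the mean of all tested compounds plus 3 SD, set per screening campaign, cut at about 24% in these data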;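 note: plate controls were DMSO alone for no effect and ferristatin control at 100 nM for full effect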
HNF4A DNA FP = change in binding of human HNF4 alpha to DNA; HNF4a-FITC DNA binding, fluorescence polarization, 1 h; activity change, % at 10 µM; 0.3% of 360,000 active; AID 1224865; in the data active = activity change above about 30%, passing the limit was not always enough
CSN deneddyl inh = inhibitors of human CSN-mediated cullin deneddylation; Q92905; Purified CSN, SCF-Nedd8-OG deneddylation, fluorescence polarization; inhibition, % at 12.5 µM; 0.38% of 360,000 active; AID 651999;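 active = pattern-corrected inhibition above about 35%, with an unprinted fluorescence ratio check between 0.5 and 1.5, limit read from the data, passing the limit was not always enough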;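 note: 0% = enzyme with substrate and 100% = substrate without enzyme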
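Schedule: reaction 90 min, room temperature / Assay system: HEK293T-derived human Csn5 enzyme / Input: Csn5 at 0.24 nM final / Measure: inhibition of Csn5 cleavage, % / Control set: substrate-only high control, full reaction low control / Technique: fluorescence polarization of the substrate / Buffer or medium: Tris/NaCl/DTT buffer, pH 7.5 / Reagent: SCFSkp2-Nedd8OG substrate at 10 nM final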
Rpn11 inh conf = confirmation of human proteasome Rpn11 inhibitors; shares compounds with Rpn11 inh; 29% of 1,900 active; purified human 26S proteasome, Ub4-pepOG fluorescence polarization; proteasome pretreated with epoxomicin; inhibition, % at 20 µM
MMP-2 counter = blocks human MMP-2, flagging nonselective RPN11 hits; shares compounds with Rpn11 inh; 4% of 1,900 active; inhibition, % at 20 µM; recombinant MMP-2, FRET peptide cleavage fluorescence;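 note: human MMP-2 activated beforehand with APMA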
Thrombin inh = blocks bovine thrombin, flagging nonselective RPN11 hits. shares compounds with Rpn11 inh. bovine thrombin cleavage of Ub4-pepOG, fluorescence polarization. inhibition, % at 20 µM. 13% of 1,900 active. AID 602333;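 active = mean inhibition at least 40% at 20 µM, or signal 3 deviations below plate average, so some actives read negative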;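 note: plate controls were thrombin with DMSO for no effect and buffer wells lacking thrombin for full effect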
Target sequence (P00735 whole entry, looked up): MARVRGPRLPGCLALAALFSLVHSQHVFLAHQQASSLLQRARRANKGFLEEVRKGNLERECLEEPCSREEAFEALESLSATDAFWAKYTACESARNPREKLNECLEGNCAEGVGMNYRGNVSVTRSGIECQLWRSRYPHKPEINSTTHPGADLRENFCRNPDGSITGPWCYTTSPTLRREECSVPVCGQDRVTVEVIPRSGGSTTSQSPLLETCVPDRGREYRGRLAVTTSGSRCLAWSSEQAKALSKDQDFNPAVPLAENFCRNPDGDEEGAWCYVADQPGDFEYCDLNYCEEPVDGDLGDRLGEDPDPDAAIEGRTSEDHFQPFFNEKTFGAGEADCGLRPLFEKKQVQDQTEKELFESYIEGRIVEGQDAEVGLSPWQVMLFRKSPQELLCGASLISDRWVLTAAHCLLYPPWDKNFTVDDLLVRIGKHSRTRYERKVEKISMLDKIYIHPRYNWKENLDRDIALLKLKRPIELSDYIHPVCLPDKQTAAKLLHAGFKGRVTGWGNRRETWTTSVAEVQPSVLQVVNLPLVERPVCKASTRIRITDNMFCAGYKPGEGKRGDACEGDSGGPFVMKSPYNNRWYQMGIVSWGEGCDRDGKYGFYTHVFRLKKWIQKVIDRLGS
* hit, by the source's call; i = inactive; · = not tested or not shown; + = active, no number. Cut-off read from the data, not from the text of the source, unless noted: active = inhibition above about 40%; inactive = the rest.

SMILES | PKA-R1A act | Rpn11 inh | PKA-R2B activ | TPT1 inhibitor | HNF4A DNA FP | CSN deneddyl inh | Rpn11 inh conf | MMP-2 counter | Thrombin inh
O=C(COc1ccc(S(=O)(=O)N2CCCC2)cc1)N1CCN(c2ccccc2F)CC1 | 0 | i | 4 | -5 | 0 | -1 | · | · | ·
O=C1C(=Cc2cn(-c3ccccc3)nc2-c2ccc(OCc3ccccc3F)cc2)SC(=S)N1CCS(=O)(=O)O | · | + | · | · | -49 | 50 | 103* | 58* | 163*
O=C(CN1CCCC1)N/N=C/c1c(O)ccc2ccccc12 | -5 | + | 4 | 9 | 10 | 9 | 1 | -19 | -11
O=c1cc(CN2CCCCCCC2)c2ccccc2o1 | · | + | · | · | 23 | 8 | 17 | 12 | -5
Cc1cccc(-c2nc(Nc3cccc(O)c3)c3ccccc3n2)c1 | -13 | + | -7 | 6 | 21 | 1 | 19 | -28 | 12
CN(C)C(C)(C)/C=C/C(O)(c1ccccc1)c1ccccc1 | 7 | i | 5 | -3 | -2 | 3 | · | · | ·
Cc1ccc(/C=c2\sc3nc(-c4ccccc4Br)nn3c2=O)o1 | 2 | + | -4 | 11 | -12 | 50* | 31 | 6 | 13
Clc1ccc(C2=NN(c3ccccc3)C(c3ccco3)C2)cc1 (stereo unspecified) | -11 | i | -3 | 3 | -2 | -7 | · | · | ·
O=C(COC(=O)C1CCN(c2ccc(C(F)(F)F)cn2)CC1)Nc1ccc(F)cc1[N+](=O)[O-] | -1 | i | -14 | -1 | -5 | -3 | · | · | ·
Cc1cccc(N2CC(C(=O)Nc3cccc(S(=O)(=O)N4CCCCC4)c3)CC2=O)c1C (stereo unspecified) | 2 | i | -1 | · | 2 | -8 | · | · | ·
O=c1cc(O)c2c(=O)n(C3CCCCC3)c3ccccc3c2o1 | -2 | + | 4 | 20 | -2 | 11 | 25 | -30 | 6
CCC(C)Sc1ccc([C@@H]2[C@H]3C(=O)N(CC)C(=O)[C@H]3[C@]3(C(=O)OC)CCCCN23)cc1 (stereo partly specified) | -3 | + | -14 | 14 | 18 | 7 | 105* | 0 | 69*
COc1ccnc2c1c(=O)n(Cc1ccc(F)cc1)c(=O)n2C | -5 | i | -5 | -1 | -5 | 3 | · | · | ·
Fc1ccc(N2CCN(C3=Nc4cccc5cccc3c45)CC2)cc1 | -4 | + | -6 | 19 | 15 | 11 | 8 | -25 | 0
O=C(CCSCc1ccccc1Cl)NC1CCCC1 | -8 | i | 9 | -1 | 3 | -5 | · | · | ·
COc1ccc(/C=c2\sc3nc(-c4ccccc4)c(-c4ccccc4)n3c2=O)cc1OC | -16 | + | -10 | 18 | 4 | 5 | -2 | -22 | -27
COc1cccc(N2CC(C(=O)Nc3nnc(SCCN4CCOCC4)s3)CC2=O)c1 (stereo unspecified) | -5 | + | 1 | 0 | -1 | 6 | 7 | -19 | 13
N#C/C(=C\c1ccc(-c2ccc(C(=O)O)cc2)o1)C(=O)NCC1CCCO1 (stereo unspecified) | 2 | i | -2 | 4 | -2 | 2 | · | · | ·
COc1ccc(O)c(/C=N/NC(=O)c2ccc(OCc3cccc(Br)c3)cc2)c1 | -1 | + | -7 | 0 | 44* | 12 | 56* | 4 | -11
O=C(CN1CCCC1)Nc1c(C(=O)C2CC2)oc2ccccc12 | -3 | i | -10 | -2 | 0 | -2 | · | · | ·
FC(F)(F)c1ccc(NCc2ccccn2)nc1 | -6 | i | -10 | 0 | -1 | 0 | · | · | ·
O=C(Cn1c2ccccc2c(=O)c2ccccc21)N/N=C/c1cc([N+](=O)[O-])ccc1N1CCCCC1 | -14 | + | 8 | 3 | 13 | 3 | 18 | -10 | 17
CC(=O)n1cc([C@H]2C=C(C(=O)Nc3ccccc3)O[C@@H](OCc3ccc(CO)cc3)C2)c2ccccc21 | 1 | + | 0 | -2 | 3 | -1 | 44* | -13 | 12
O=C1C(=Cc2cn(-c3ccccc3)nc2-c2ccc(OCc3ccc(Cl)cc3)cc2)SC(=S)N1CCS(=O)(=O)O | · | + | · | · | -59 | 80* | 104* | 65* | 183*
S=C(NCc1ccco1)N1CCN(c2nc(-c3ccc(Cl)cc3)cs2)CC1 | 0 | i | -12 | 1 | 10 | 8 | · | · | ·
SMILES | PKA-R1A act | Rpn11 inh | PKA-R2B activ | TPT1 inhibitor | HNF4A DNA FP | CSN deneddyl inh | Rpn11 inh conf | MMP-2 counter | Thrombin inh
CCC1(CC)NC(=O)N(CC(=O)NC(=O)NCc2ccccc2)C1=O | -3 | i | 2 | -3 | 0 | -4 | · | · | ·
N#Cc1ccccc1NC(=O)CN1C(=O)NC(Cc2c[nH]c3ccccc23)C1=O (stereo unspecified) | -3 | i | -7 | · | 10 | 2 | · | · | ·
Fc1ccc(Nc2nc(-c3ccncc3)nc3ccccc23)cc1F | -13 | + | 9 | -2 | 19 | 8 | 17 | -18 | -23
O=C(O)CCCCCN1C(=O)/C(=C\c2cn(-c3ccccc3)nc2-c2cccs2)SC1=S | 1 | i | 1 | 2 | -10 | 10 | · | · | ·
COc1ccc(NS(=O)(=O)c2cccc(C(=O)NN=C(C)c3ccco3)c2)cc1 | -13 | i | -2 | · | 4 | 0 | · | · | ·
Cc1ccc(S(=O)(=O)Nc2ccnc(-c3cccnc3)n2)cc1 | -8 | i | 2 | -2 | 8 | -9 | · | · | ·
COc1ccccc1CNC(=O)CCS(=O)(=O)c1cccc2nonc12 | -3 | i | 10 | 3 | 0 | 3 | · | · | ·
CCCCCCCCCCOC(=O)Cn1c(COc2ccc(Cl)cc2)[n+](C)c2ccccc21 | -13 | + | 1 | -5 | 13 | 5 | 50* | -5 | -18
COc1cccc(/C=N/NC(=O)c2nnn(-c3nonc3N)c2C(C)C)c1 | -14 | i | -6 | -4 | 6 | 2 | · | · | ·
O=C(C1=C(O)C(=O)N(c2ncccn2)C1c1ccc(Cl)cc1)c1ccco1 (stereo unspecified) | -5 | i | -6 | 2 | 14 | 25 | · | · | ·
